The target in series [1] is T1, Phosphatidylinositol 4,5-bisphosphate 3-kinase catalytic subunit delta isoform (Homo sapiens, UniProt O00329).
T1 sequence (O00329 whole entry): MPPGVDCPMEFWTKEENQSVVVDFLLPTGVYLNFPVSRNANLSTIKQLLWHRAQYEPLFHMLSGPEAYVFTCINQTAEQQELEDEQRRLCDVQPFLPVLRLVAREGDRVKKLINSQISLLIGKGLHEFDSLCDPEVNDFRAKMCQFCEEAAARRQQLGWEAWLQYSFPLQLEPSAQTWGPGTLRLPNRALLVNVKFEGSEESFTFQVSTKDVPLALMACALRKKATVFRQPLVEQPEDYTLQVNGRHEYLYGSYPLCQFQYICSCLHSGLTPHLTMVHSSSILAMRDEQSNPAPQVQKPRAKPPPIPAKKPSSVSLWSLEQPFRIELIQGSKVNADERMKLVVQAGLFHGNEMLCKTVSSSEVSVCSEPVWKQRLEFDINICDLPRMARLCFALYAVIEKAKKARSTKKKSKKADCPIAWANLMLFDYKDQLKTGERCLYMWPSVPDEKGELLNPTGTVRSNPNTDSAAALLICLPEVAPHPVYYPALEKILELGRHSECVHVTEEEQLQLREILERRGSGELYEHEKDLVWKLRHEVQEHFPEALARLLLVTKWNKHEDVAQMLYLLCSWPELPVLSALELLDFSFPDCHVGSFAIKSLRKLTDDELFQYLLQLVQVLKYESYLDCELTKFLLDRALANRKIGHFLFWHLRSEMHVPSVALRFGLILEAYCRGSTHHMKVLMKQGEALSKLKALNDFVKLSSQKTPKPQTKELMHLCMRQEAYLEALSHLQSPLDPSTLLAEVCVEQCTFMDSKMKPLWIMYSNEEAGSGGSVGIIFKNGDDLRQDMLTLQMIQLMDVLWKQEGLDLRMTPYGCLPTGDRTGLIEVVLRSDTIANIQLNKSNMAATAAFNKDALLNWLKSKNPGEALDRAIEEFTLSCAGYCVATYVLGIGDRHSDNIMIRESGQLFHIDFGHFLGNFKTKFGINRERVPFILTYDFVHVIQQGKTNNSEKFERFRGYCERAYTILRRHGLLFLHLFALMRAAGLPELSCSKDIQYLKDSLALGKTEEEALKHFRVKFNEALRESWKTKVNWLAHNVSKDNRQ
As to the kind of experiment: Displacement of TAMRA-PIP3 from PI3Kdelta GRP-1 pleckstrin homology domain (unknown origin) assessed as formation of 3,4,5-inositoltriphosphate after 30 mins by fluorescence polarization assay. A general note: Fluorescence polarisation rises when a labelled molecule tumbles more slowly, as on binding a larger partner.

For series [2], the target named is Phosphatidylinositol 4,5-bisphosphate 3-kinase catalytic subunit alpha isoform (Homo sapiens, UniProt P42336). As to the kind of experiment: Displacement of TAMRA-PIP3 from PI3Kalpha GRP-1 pleckstrin homology domain (unknown origin) assessed as formation of 3,4,5-inositoltriphosphate after 30 mins by fluorescence polarization assay.
Phosphatidylinositol 4,5-bisphosphate 3-kinase catalytic subunit alpha isoform, sequence (P42336 whole entry, the tested form may be a part, canonical isoform): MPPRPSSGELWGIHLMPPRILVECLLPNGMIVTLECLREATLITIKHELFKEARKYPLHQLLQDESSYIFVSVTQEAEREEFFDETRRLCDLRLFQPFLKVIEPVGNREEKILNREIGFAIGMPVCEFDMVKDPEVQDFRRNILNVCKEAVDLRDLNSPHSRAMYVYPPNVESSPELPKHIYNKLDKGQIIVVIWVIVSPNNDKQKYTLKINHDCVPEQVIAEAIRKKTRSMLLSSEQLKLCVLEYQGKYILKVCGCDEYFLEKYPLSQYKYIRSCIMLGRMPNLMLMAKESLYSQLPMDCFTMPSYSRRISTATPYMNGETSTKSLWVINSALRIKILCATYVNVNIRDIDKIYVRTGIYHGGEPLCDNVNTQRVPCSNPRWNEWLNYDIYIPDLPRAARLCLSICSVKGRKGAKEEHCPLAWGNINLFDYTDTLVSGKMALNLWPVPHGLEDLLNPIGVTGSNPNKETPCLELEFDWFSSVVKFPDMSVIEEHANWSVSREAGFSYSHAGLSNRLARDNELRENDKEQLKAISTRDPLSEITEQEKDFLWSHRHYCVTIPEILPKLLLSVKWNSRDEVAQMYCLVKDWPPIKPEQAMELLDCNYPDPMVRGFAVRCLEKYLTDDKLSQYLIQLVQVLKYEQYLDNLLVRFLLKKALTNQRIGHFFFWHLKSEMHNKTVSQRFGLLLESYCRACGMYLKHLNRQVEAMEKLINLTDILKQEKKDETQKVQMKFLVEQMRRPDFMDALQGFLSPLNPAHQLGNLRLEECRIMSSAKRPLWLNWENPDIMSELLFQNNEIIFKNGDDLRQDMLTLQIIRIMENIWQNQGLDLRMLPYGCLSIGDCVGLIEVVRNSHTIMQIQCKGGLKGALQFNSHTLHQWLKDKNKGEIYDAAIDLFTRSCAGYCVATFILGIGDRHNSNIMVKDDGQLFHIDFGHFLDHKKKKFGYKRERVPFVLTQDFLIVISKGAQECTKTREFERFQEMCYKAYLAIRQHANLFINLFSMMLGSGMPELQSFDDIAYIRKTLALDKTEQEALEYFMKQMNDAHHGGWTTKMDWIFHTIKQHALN
Series [3] deals with T2, Serine/threonine-protein kinase mTOR (Homo sapiens, UniProt P42345). Put plainly: Inhibition of mTOR in PTEN deficient human PC3 cells assessed as inhibition of Akt phosphorylation at Ser473. The format is cell-based, PC-3.
Series [4] has as its target T2, Serine/threonine-protein kinase mTOR. Put plainly: Inhibition of mTOR in PTEN deficient human PC3 cells assessed as inhibition of p70S6K phosphorylation. The format is cell-based, PC-3.
Series [5] concerns PC-3. As to the kind of experiment: Antiproliferative activity against PTEN deficient human PC3 cells assessed as cell viability after 3 days by CellTiter-Glo assay. As to conditions: PC-3, 72 h. The format is functional, cell-based. Put shortly: (§1)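 Three-day cell viability assay in PTEN-null NCI-PC3 prostate carcinoma cells and in MCF7 neo/HER2 cells, read as antiproliferative activity.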
(In general: Cellular ATP, detected with luciferase, serves as a proxy for viable cell number.)

In series [6] the test system is MCF7. Put plainly: Antiproliferative activity against human MCF7 cells expressing neo/Her2 assessed as cell viability after 3 days by CellTiter-Glo assay. Format: functional, cell-based. To be noted: MCF7, 72 h. Put shortly:
as §1

In series [7] the target is T2, Serine/threonine-protein kinase mTOR. Put plainly: Inhibition of human recombinant mTOR (1360-2549) expressed in insect cells assessed as phosphorylation of recombinant (GFP)-4-EBP1 after 30 mins by LanthaScreen FRET assay. In general terms: In TR-FRET formats the signal depends on donor and acceptor labels being close together.
Series [8] shares this target. As to the kind of experiment: Inhibition of mTOR (unknown origin).
A short description of series [9]: Volume of distribution at steady state in iv dosed mouse. The format is ADME, organism-based. To be noted: in vivo, read-out: Vdss.
Series [10] in a line: Oral bioavailability in mouse at 25 mg/kg. Format: ADME, organism-based. As to conditions: in vivo. A digest of the protocol:
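Mice were given a 25 mg/kg oral dose as a suspension in MCT. Bioavailability was reported as %F.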

A short description of series [11]: Efflux ratio of apparent permeability in MDCK cells. Format: ADME, cell-based, Canis lupus familiaris. To be noted: dog.
Series [12] in a line: Apparent permeability across basolateral to apical side in MDCK cells. The format is ADME, cell-based, Canis lupus familiaris. As to conditions: dog.
Series [13] is described as follows: Plasma clearance in iv dosed mouse. Format: ADME, organism-based.
The species named for series [14] is Homo sapiens. As to the kind of experiment: Selectivity ratio of IC50 for PI3Kalpha (unknown origin) to Ki for human recombinant mTOR (1360-2549). Put shortly: (§2)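 Ratio of two biochemical values. The PI3K IC50 (PI3Kα or PI3Kδ) comes from a fluorescence polarization kinase assay. The mTOR Ki comes from a LanthaScreen FRET assay on the recombinant mTOR kinase domain. Each value is from at least two separate determinations, with typical variation under 30%.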

The species entered for series [15] is Homo sapiens. As to the kind of experiment: Selectivity ratio of IC50 for PI3Kdelta (unknown origin) to Ki for human recombinant mTOR (1360-2549). A digest of the protocol:
as §2

Some results are limits rather than exact numbers.

For orientation: Ki means a measure of affinity in units of concentration, obtained from inhibition or displacement. The IC50 is the concentration at which inhibition is half-maximal. The EC50 is the concentration needed to bring the measured effect to its halfway point. By bioavailability is commonly meant the share of a dose that reaches the circulation, judged against a reference dose that is usually intravenous. The efflux ratio is a quotient of directional permeabilities that is used to spot active efflux. One may read the Papp B→A as how fast a substance crosses the layer from the basolateral side. What is called clearance is the volume of plasma or blood freed of the substance per unit of time. Higher therefore signals efficient removal.

As for `CCNC(=O)Nc1ccc(-c2nc(N3CCOC[C@@H]3C)c3c(ncn3CC)n2)cc1`, the Ki in series [1] and in series [2] was > 10000 nM in each case.

As to `CCNC(=O)Nc1ccc(-c2nc(N3CCOC[C@@H]3CC)c3c(cnn3C)n2)cc1`, the IC50 came to 8 nM in [3] and 15 nM in series [4]. For the same molecule, the EC50 is 130 nM in series [5] and 260 nM in [6]. In addition, the Ki was > 10000 nM in series [1], 3400 nM in [2] and 1 nM in series [7].

With `CCNC(=O)Nc1ccc(-c2nc(N3CCOC[C@@H]3C)c3ncn(C)c3n2)cc1`, the Ki in series [1] was determined as 890 nM; in series [2], 370 nM; in series [7], 12 nM.

Regarding `CCNC(=O)Nc1ccc(-c2nc(N3CCOC[C@@H]3C)c3nc(C(C)(C)O)n(CCO)c3n2)cc1`, the Ki in series [8] turned out to be 9 nM; in series [1], 160 nM; in [2], 190 nM; in series [7], 9.5 nM.

As to `CCNC(=O)Nc1ccc(-c2nc(N3CCOCC3)c3c(ncn3C)n2)cc1`, the Ki in series [7] stood at 150 nM.

Take `CCNC(=O)Nc1ccc(-c2nc(N3CCOC[C@@H]3C)c3nc(C(C)(C)O)n(C)c3n2)cc1`: the Ki stood at 490 nM in [1], 390 nM in series [2] and 7 nM in [7].

Regarding `CCNC(=O)Nc1ccc(-c2nc(N3CCOC[C@H]3C)c3c(ncn3C)n2)cc1`, the IC50 came out at 4000 nM in series [1] and 5800 nM in [2].

On to `CCNC(=O)Nc1ccc(-c2nc(N3CCOC[C@@H]3C)c3c(cnn3C)n2)cc1`, for which the Vd in series [9] turned out to be 0.36 L/kg. Moreover, the IC50 in [3] came out at 8 nM; in series [4], 47 nM. The figures for the EC50 in series [5] and in series [6] were 420 nM and 760 nM, respectively. Further, the bioavailability in series [10] was 4.4%. Further, the efflux ratio in series [11] was found to be 0.55. Further, the values for the Ki in series [1], in series [2] and in [7] were > 10000 nM, > 10000 nM and 8 nM, respectively. For the same molecule, the Papp B→A in [12] turned out to be 8.6 ×10⁻⁶ cm/s. The molecule further came in with a clearance in [13] of 13 mL/min/kg.

For `CCNC(=O)Nc1ccc(-c2nc(N3C[C@@H]4C[C@H]3CO4)c3c(cnn3C)n2)cc1`, the figures for the IC50 in [3] and in series [4] were 340 nM and 270 nM, respectively. Also, the values for the EC50 in series [5] and in [6] were 2900 nM and 1700 nM, respectively. Also, the Ki turned out to be 5150 nM in series [1], 5140 nM in series [2] and 28 nM in series [7].

Regarding `CCNC(=O)Nc1ccc(-c2nc(N3CCOC[C@@H]3C)c3c(ccn3C)n2)cc1`, the IC50 in [3] came to 77 nM; in series [4] it was 110 nM. The results for the EC50 in [5] and in [6] were 1900 nM and 9000 nM, respectively. Also, the inhibitory constant (Ki) was > 10000 nM in series [1], > 10000 nM in series [2] and 19 nM in series [7].

Regarding `CCNC(=O)Nc1ccc(-c2nc(N3CCOC[C@@H]3C)c3ncn(CC)c3n2)cc1`, the Ki in [1] came to 630 nM; in series [2], 380 nM; in [7] it was 8 nM.

For the molecule `CCNC(=O)Nc1ccc(-c2nc(N3CCOC[C@@H]3CC)c3c(ccn3C)n2)cc1`, the IC50 worked out at 11 nM in series [3] and 40 nM in series [4]. Further, the EC50 in series [5] was 280 nM; in [6], 420 nM. Further, the Ki is > 10000 nM in series [1], > 10000 nM in series [2] and 6 nM in series [7].

As for `CCNC(=O)Nc1ccc(-c2nc(N3CCOC[C@@H]3C)c3c(n2)nc(C(C)(C)O)n3C)cc1`, the Ki came out at 7300 nM in series [1] and 7000 nM in series [2].

Take `CCNC(=O)Nc1ccc(-c2nc(N3CCOC[C@@H]3CC)c3c(ncn3C)n2)cc1`: the Ratio in [14] and in [15] was > 2600 in each case. In addition, the half-inhibitory concentration (IC50) is 69 nM in [3], 153 nM in [4], > 10000 nM in series [1] and > 10000 nM in series [2]. The figures for the EC50 in series [5] and in series [6] were 737 nM and 518 nM, respectively.

Regarding `CCNC(=O)Nc1ccc(-c2nc(N3CCOC[C@@H]3C)c3c(ncn3C)n2)cc1`, the EC50 in [5] stood at 290 nM; in [6], 1300 nM. The Ki in [1] and in [2] was > 10000 nM each time.

Consider `CCNC(=O)Nc1ccc(-c2nc(N3CCOC[C@@H]3CC)c3c(n2)c(C)nn3C)cc1`, for which the values for the IC50 in series [3] and in series [4] were 4 nM and 8 nM, respectively. Further, the EC50 in [5] was 86 nM; in series [6], 160 nM. Moreover, the Ki in series [1] is > 10000 nM; in series [2] it was 5800 nM.

Consider `CC(C)(O)c1nc2c(N3CCOCC3)nc(-c3cnc(N)nc3)nc2n1CCO`, for which the values for the Ki in [8], in [1] and in series [2] were 72 nM, 4 nM and 2 nM, respectively.

In the case of `CCNC(=O)Nc1ccc(-c2nc(N3CCCOCC3)c3c(ncn3C)n2)cc1`, the Ratio stood at 53 in series [14] and 61 in series [15]. Moreover, the IC50 worked out at 7200 nM in series [3], 8900 nM in series [4], 7300 nM in [1] and 6400 nM in series [2].

Values taken from ChEMBL document CHEMBL2417437, “A hit to lead discovery of novel N-methylated imidazolo-, pyrrolo-, and pyrazolo-pyrimidines as potent and selective mTOR inhibitors” (Bioorg Med Chem Lett, 2013).
